“And” between values parts separate entries of the source, which are not always exact repeats. Equal entries are not always repeated. The source made the active and inactive calls.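 How the source made its calls: active means fitted curve rises to an activation of 500 at or below the top valid dose; inactive means the rest, including activity in the falling direction.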
Assays:
[1] = system: U2OS HRE-luciferase, zinc medium, luminescence; test: HRE reporter activators under added zinc – cell-based, U2OS, luminescence, dry powder, set 2, mechanism study for HIF pathway activator project, dose response (AID 493234)
Outline: (§1)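 schedule = 24 h cell growth at 37 °C, then 24 h compound exposure | system = U2OS cells with stable HRE-luciferase reporter | detection = Steady-Glo luminescence | compound dosing = 8 concentrations, 3-fold dilution steps | probe or stimulus = zinc sulfate, 50 µM final, added before compound addition | buffer or medium = phenol red-free DMEM with 10% FBS, without hygromycin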

[2] = as above; details: U2OS HRE-luciferase, zinc medium, luminescence; at 38 µM (top of the series)
Outline: as §1

Structure (SMILES)	AC500 [1]	activation [2]
C=CCNc1nc(-c2ccccn2)nnc1-c1ccccc1	15 µM	–
Oc1ccc(CN2CCc3ccccc3C2)c2cccnc12	–	-19.3% (inactive) and -19.9% (inactive)
COc1cccc(CNc2nc(-c3ccccn3)nnc2-c2ccccc2)c1	3.92 µM	–
Cc1ccccc1CNc1nc(-c2ccccn2)nnc1-c1ccccc1	7.16 µM	–
Cn1c(-c2ccccc2)cnc1Nc1nc(-c2ccccn2)nnc1-c1ccccc1	–	109% (inactive)
c1ccc(-c2cccc(CNc3nc(-c4ccccn4)nnc3-c3ccccc3)c2)cc1	3.69 µM	–
c1ccc(-c2nnc(-c3ccccn3)nc2Nc2nc3ccccc3s2)cc1	–	-16.5% (inactive)
c1ccc(-c2nnc(-c3ccccn3)nc2N2CCC(N3CCOCC3)CC2)cc1	16.2 µM	–
COc1ccc(CNc2nc(-c3ccccn3)nnc2-c2ccccc2)cc1	5.26 µM	–
O=C(NCC1CC1)c1cc(-c2ccccc2)on1	–	386% (inactive)
c1ccc(-c2csc(Nc3nc(-c4ccccn4)nnc3-c3ccccc3)n2)cc1	–	86.1% (inactive)
O=C(Nc1nc2ccccc2s1)c1cc(-c2ccccc2)on1	–	14.8% (inactive)
O=C(c1cc(-c2ccccc2)on1)N1CCN(c2ccncc2)CC1	–	-5.2% (inactive)
O=C(NCCN1CCOCC1)c1cc(-c2ccccc2)on1	–	430% (inactive)
Cc1ccc(CNc2nc(-c3ccccn3)nnc2-c2ccccc2)cc1C	2.19 µM	–
OCCCNc1nc(-c2ccccn2)nnc1-c1ccccc1	22.9 µM	–
c1ccc(-c2nnc(-c3ccccn3)nc2N2CCC(C3CCCCC3)C2)cc1 (configuration not stated)	6.32 µM	–
O=C(NCCCN1CCOCC1)c1cc(-c2ccccc2)on1	–	449% (inactive)
CN1CCN(C(=O)c2cc(-c3ccccc3)on2)CC1	–	-12.5% (inactive)
Cc1cccc(CNC(=O)c2cc(-c3ccccc3)on2)c1	–	-0.529% (inactive)
Cc1cccc(CNc2nc(-c3ccccn3)nnc2-c2ccccc2)c1	6.47 µM	–
O=C(c1cc(-c2ccccc2)on1)N1CCC(CO)CC1	–	-4.31% (inactive)

Structure (SMILES)	AC500 [1]	activation [2]
O=C(NC1Cc2ccccc2C1)c1cc(-c2ccccc2)on1	–	56% (inactive)
Oc1ccc(CNC2Cc3ccccc3C2)c2cccnc12	–	217% (inactive)
CN(C)c1nc(-c2ccccn2)nnc1-c1ccccc1	20.2 µM	–
O=C(c1cc(-c2ccccc2)on1)N1CCC(N2CCOCC2)CC1	–	1.96% (inactive)
c1ccc(-c2nnc(-c3ccccn3)nc2NCC2CCOCC2)cc1	18.8 µM	–
CC(C)(C)OC(=O)N1CCN(Cc2ccc(O)c3ncccc23)CC1	–	4.29% (inactive)
O=C(Nc1ccc2ccccc2n1)c1cc(-c2ccccc2)on1	–	-7.7% (inactive)
c1ccc(-c2nnc(Nc3nc(-c4ccccn4)nnc3-c3ccccc3)s2)cc1	–	141% (inactive)
O=C(NCCCn1ccnc1)c1cc(-c2ccccc2)on1	16.4 µM	–
O=C(Nc1cn2ccccc2n1)c1cc(-c2ccccc2)on1	–	7.47% (inactive)
c1ccc(-c2nnc(-c3ccccn3)nc2NCCN2CCOCC2)cc1	15.7 µM	–
c1ccc(-c2nnc(-c3ccccn3)nc2N2CCC(c3ccccc3)C2)cc1 (configuration not stated)	3.01 µM	–
Cc1cccc(Nc2nc(-c3ccccn3)nnc2-c2ccccc2)n1	13.2 µM	–
c1ccc(-c2ccc(CNc3nc(-c4ccccn4)nnc3-c3ccccc3)cc2)cc1	3.41 µM	–
Oc1ccc(CN2CCC(Cc3ccccc3)CC2)c2cccnc12	–	-5.34% (inactive)
COc1ccccc1N1CCN(Cc2ccc(O)c3ncccc23)CC1	–	-1.45% (inactive)
O=C(Nc1cnc2ccccc2c1)c1cc(-c2ccccc2)on1	–	10.1% (inactive)
OCC1CCN(c2nc(-c3ccccn3)nnc2-c2ccccc2)CC1	21.1 µM	–
Cc1ccc(NC(=O)c2cc(-c3ccccc3)on2)cn1	–	20.6% (inactive)
c1ccc(-c2nnc(-c3ccccn3)nc2NCc2ccccn2)cc1	20.8 µM	–
Oc1ccc(CNC2CCc3ccccc32)c2cccnc12 (configuration not stated)	–	-23.4% (inactive)
Clc1cccc(CNc2nc(-c3ccccn3)nnc2-c2ccccc2)c1	2 µM	–

Structure (SMILES)	AC500 [1]	activation [2]
C[C@H](Nc1nc(-c2ccccn2)nnc1-c1ccccc1)C1CCCCC1	5.01 µM	–
O=C(c1cc(-c2ccccc2)on1)N1CCc2cccnc21	–	3.59% (inactive)
C[C@@H](Nc1nc(-c2ccccn2)nnc1-c1ccccc1)C1CCCCC1	6.94 µM	–
O=C(NCCCO)c1cc(-c2ccccc2)on1	–	325% (inactive)
O=C(NCCN1CCCCC1)c1cc(-c2ccccc2)on1	–	32.2% (inactive)
O=C(c1cc(-c2ccccc2)on1)N1CCC(N2CCCC2)CC1	–	4.99% (inactive)
CN(C)CCNC(=O)c1cc(-c2ccccc2)on1	–	9.51% (inactive)
CC1CN(Cc2ccc(O)c3ncccc23)CC(C)O1 (configuration not stated)	–	-5.99% (inactive)
OCC1CCN(Cc2ccc(O)c3ncccc23)CC1	–	12.5% (inactive)
c1ccc(-c2nnc(-c3ccccn3)nc2NCCc2ccccn2)cc1	18 µM	–
Cc1ccc(Nc2nc(-c3ccccn3)nnc2-c2ccccc2)cn1	17.8 µM	–
CN1CCN(c2nc(-c3ccccn3)nnc2-c2ccccc2)CC1	15.8 µM	–
O=C(Nc1ncc2ccccc2n1)c1cc(-c2ccccc2)on1	–	34.5% (inactive)
Cc1cccc(NC(=O)c2cc(-c3ccccc3)on2)n1	–	24.2% (inactive)
Cn1c(-c2ccccc2)cnc1NC(=O)c1cc(-c2ccccc2)on1	–	9.13% (inactive)
CC(Nc1nc(-c2ccccn2)nnc1-c1ccccc1)c1ccccc1 (configuration not stated)	9.22 µM	–
O=C(Nc1ncc(-c2ccccc2)o1)c1cc(-c2ccccc2)on1	–	-4.08% (inactive)
C[C@@H](Nc1nc(-c2ccccn2)nnc1-c1ccccc1)c1ccccc1	6.17 µM	–
Cc1ccccc1CNC(=O)c1cc(-c2ccccc2)on1	–	15.2% (inactive)
CC(C)(C)CCNC(=O)c1cc(-c2ccccc2)on1	–	247% (inactive)
Oc1ccc(CN2CCC3CCCCC3C2)c2cccnc12 (configuration not stated)	–	275% (inactive)
CCCCNC(=O)c1cc(-c2ccccc2)on1	32.2 µM	–

Structure (SMILES)	AC500 [1]	activation [2]
c1ccc(-c2nnc(-c3ccccn3)nc2NCC2CCCCC2)cc1	5.43 µM	–
Cn1c(NC(=O)c2cc(-c3ccccc3)on2)nc2ccccc21	–	-0.203% (inactive)
c1ccc(-c2nnc(-c3ccccn3)nc2NCc2cccnc2)cc1	19 µM	–
c1ccc(-c2nnc(-c3ccccn3)nc2Nc2cnc3ccccc3n2)cc1	–	-25.9% (inactive)
Cc1ccc(CNC(=O)c2cc(-c3ccccc3)on2)cc1	–	-6.78% (inactive)
O=C(NCc1ccccc1)c1cc(-c2ccccc2)on1	–	32.9% (inactive)
O=C(Nc1nnc(-c2ccccc2)s1)c1cc(-c2ccccc2)on1	–	4.85% (inactive)
O=C(NCCCCO)c1cc(-c2ccccc2)on1	12.1 µM	–
CC(C)(C)CCNc1nc(-c2ccccn2)nnc1-c1ccccc1	4.65 µM and 2.47 µM	–
c1ccc(CCNc2nc(-c3ccccn3)nnc2-c2ccccc2)cc1	7.94 µM	–
c1ccc(-c2nnc(-c3ccccn3)nc2N2CCN(c3ccncc3)CC2)cc1	15.3 µM	–
N#CC1(c2ccccc2)CCN(Cc2ccc(O)c3ncccc23)CC1	–	27.6% (inactive)
CC(C)(C)c1ccc(CNc2nc(-c3ccccn3)nnc2-c2ccccc2)cc1	2.89 µM	–
c1ccc(-c2nnc(-c3ccccn3)nc2NCC2CC2)cc1	16.1 µM	–
Cc1ccc(CNc2nc(-c3ccccn3)nnc2-c2ccccc2)cc1	7.26 µM	–
c1ccc(-c2cnc(Nc3nc(-c4ccccn4)nnc3-c3ccccc3)s2)cc1	–	19.5% (inactive)
O=C(NCC1CCCCC1)c1cc(-c2ccccc2)on1	–	52.6% (inactive)
c1ccc(-c2nnc(-c3ccccn3)nc2NCCCN2CCOCC2)cc1	16 µM	–
O=C(Nc1nc(-c2ccccc2)cs1)c1cc(-c2ccccc2)on1	–	-1.71% (inactive)
O=C(NC1CCc2ccccc2C1)c1cc(-c2ccccc2)on1 (configuration not stated)	–	-5.89% (inactive)
c1ccc(CNc2nc(-c3ccccn3)nnc2-c2ccccc2)cc1	6.89 µM	–
